Molecules are shown by their SMILES. Activity calls are given as the source filed them.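 The calls were made as follows, unless noted: active = potentiation averaged over duplicate wells exceeding buffer-only control mean by more than 3 SD; inactive = the rest.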

The results in this text go back to PubChem BioAssay.

Assay [1] is described as follows: nonspecific flux increase, KCNQ1-free cells – parental CHO cells, counter-screen for KCNQ1 potentiator project (AID 493006;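 active = duplicate-averaged activation above buffer control mean plus 5 SD of those controls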;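 as to activation: fluorescence ratio of max minus min over baseline after K+ and Tl+ depolarization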). Particulars: parental CHO-K1 cells, FluxOR thallium flux, at 10 µM; stronger effect = higher value. The gist of the method: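 Material: parental CHO-K1 cells, FluxOR dye-loaded; Also added: Potassium/thallium depolarization pulse; Schedule: overnight 37 °C plating, 90 min dye, 20 min dark compound; Signal: kinetic FluxOR fluorescence, 10 s baseline, 110 s after stimulus.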
(In general: A counterscreen serves to expose hits that act by an unwanted route or on another target.)

Assay [2] concerns the target Potassium voltage-gated channel subfamily KQT member 1 (Homo sapiens) (UniProt P51787). Briefly: enhancement of KCNQ1 channel thallium flux – FluxOR thallium flux, CHO cells, duplicates, confirmation (AID 493007).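 As to outcome: cells depolarized by a potassium plus thallium sulfate stimulus after compound.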 Particulars: KCNQ1 cell line, FluxOR thallium flux fluorescence, at 10 µM; stronger effect = higher value, % of reference activator effect, buffer zero. The gist of the method: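 System: KCNQ1-expressing CHO cell line; technique: kinetic thallium influx fluorescence with FluxOR dye, 10 s baseline, 110 s post-stimulus; timing: dye 90 min then compound 20 min, both at room temperature; controls: buffer-only wells as 0% and R-L3 activator as 100%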

In assay [3] the target is Potassium voltage-gated channel subfamily KQT member 2 (Rattus norvegicus) (UniProt O88943). Briefly: KCNQ2 thallium flux enhancement – KCNQ2-CHO-K1 cells, selectivity assay for KCNQ1 potentiator project (AID 493009;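 active = mean duplicate potentiation above the buffer control mean plus 5 SD of buffer wells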;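 also: assay conditions were tuned for KCNQ1 rather than KCNQ2 modulators; signal is max minus min fluorescence divided by baseline after thallium stimulus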). The conditions noted are these: FluxOR thallium flux fluorescence, at 10 µM; stronger effect = higher value, scaled: buffer 0, activator control 100.
Potassium voltage-gated channel subfamily KQT member 2 (Rattus norvegicus), sequence (O88943 whole entry, looked up): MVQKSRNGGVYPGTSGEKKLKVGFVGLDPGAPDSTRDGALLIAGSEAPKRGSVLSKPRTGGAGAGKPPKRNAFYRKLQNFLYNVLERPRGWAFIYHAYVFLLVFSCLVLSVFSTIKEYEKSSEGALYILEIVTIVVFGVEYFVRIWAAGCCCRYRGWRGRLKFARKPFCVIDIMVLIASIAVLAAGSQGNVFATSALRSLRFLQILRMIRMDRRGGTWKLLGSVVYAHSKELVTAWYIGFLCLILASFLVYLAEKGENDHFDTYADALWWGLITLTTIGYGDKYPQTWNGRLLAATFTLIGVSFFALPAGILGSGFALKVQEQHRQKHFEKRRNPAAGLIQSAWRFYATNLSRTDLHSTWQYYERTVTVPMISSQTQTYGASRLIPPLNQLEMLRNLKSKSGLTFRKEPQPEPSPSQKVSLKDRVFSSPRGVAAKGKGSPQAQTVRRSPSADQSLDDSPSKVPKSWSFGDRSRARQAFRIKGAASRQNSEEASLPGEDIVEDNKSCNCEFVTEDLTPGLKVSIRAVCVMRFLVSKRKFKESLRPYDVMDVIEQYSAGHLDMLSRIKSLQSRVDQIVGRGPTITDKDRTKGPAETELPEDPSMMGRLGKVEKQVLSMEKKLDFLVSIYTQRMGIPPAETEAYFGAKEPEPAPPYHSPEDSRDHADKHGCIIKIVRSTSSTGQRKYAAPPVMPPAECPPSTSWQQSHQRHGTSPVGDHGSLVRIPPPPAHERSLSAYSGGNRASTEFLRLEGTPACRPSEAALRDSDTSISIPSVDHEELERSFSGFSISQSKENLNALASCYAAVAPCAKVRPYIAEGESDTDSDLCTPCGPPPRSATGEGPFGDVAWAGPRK
Assay [4] concerns the target Potassium voltage-gated channel subfamily KQT member 1 (Homo sapiens) (UniProt P51787). In words: KCNQ1 activators by electrophysiology – IonWorks patch clamp, KCNQ1-CHO cells, orthogonal assay for KCNQ1 potentiator project, confirmation (AID 493184;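 active = current rise at least 3 SD above the untreated control mean in each of two repeat wells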;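 as to current potentiation: percent change of the same well's current before compound addition so 0% = no change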). Particulars: automated patch clamp current, at 10 µM; stronger effect = higher value. The gist of the method: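 Test system: KCNQ1-expressing CHO cells. Medium: pH 7.4 external bath. Probe or stimulus: voltage step from -90 mV holding to +40 mV, 2,000 ms. Compound: 10 µM final, single point. Detection: automated perforated-patch electrophysiology. Read-out: percent current increase versus pre-compound level. Repeats: two replicates.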
Background: Patch clamp records ionic current or voltage across a cell membrane.

Potassium voltage-gated channel subfamily KQT member 1 (Homo sapiens), sequence (P51787 whole entry, looked up): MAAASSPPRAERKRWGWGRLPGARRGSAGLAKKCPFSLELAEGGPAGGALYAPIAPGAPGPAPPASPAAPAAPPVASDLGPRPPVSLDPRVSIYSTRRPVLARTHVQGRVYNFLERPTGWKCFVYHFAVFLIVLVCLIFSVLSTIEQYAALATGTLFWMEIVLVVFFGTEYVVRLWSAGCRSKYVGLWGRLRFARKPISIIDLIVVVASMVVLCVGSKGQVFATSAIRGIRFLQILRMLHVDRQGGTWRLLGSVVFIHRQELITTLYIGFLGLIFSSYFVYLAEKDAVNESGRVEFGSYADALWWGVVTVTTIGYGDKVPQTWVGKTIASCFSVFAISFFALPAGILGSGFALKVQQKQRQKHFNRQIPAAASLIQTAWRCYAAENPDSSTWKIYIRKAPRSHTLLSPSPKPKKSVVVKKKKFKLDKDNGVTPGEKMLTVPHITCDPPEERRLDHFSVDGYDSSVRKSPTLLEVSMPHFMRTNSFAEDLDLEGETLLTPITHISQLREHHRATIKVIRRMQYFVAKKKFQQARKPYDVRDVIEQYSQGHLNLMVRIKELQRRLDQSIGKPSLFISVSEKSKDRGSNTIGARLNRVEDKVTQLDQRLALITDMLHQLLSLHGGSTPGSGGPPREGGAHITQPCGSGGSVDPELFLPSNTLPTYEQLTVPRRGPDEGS

Turning to `O=C(Nc1nnc(-c2ccc3c(c2)CCCC3)o1)c1c(F)cccc1F`, the activation in assay [1] was 148% (active). In addition, the potentiation in assay [2] is 25% (active); in assay [3] it was 182% (active). Moreover, the current potentiation in assay [4] is 20.7% (active).
Turning to `CC(O)Cc1cn([C@@H](CCCCN)C(=O)N2CCNCC2)nn1` (stereo not given in full), the result in assay [1], in assay [2], in assay [3] and in assay [4] was inactive.
For the molecule `COc1cccc(NC(=O)c2cncs2)c1`, the outcome in assay [1], in assay [2], in assay [3] and in assay [4] was inactive.
On to `Cc1cc(NC(c2cccnc2)c2c(C)[nH]c3ccccc23)no1` (stereo not given), for which the result in assay [1], in assay [2], in assay [3] and in assay [4] was inactive.
Regarding `COC(=O)COc1ccc(-c2ccccc2)cc1C=O`, in assay [1], the activation is 179% (active). Also, the figures for the potentiation in assay [2] and in assay [3] were 34.5% (active) and 216% (active), respectively. The outcome in assay [4] was inactive.
In the case of `CCOC(=O)c1sc(NC(=S)NC(=O)c2ccc(OC)cc2)nc1C`, the outcome in assay [1], in assay [2], in assay [3] and in assay [4] was inactive.
On to `O=C(Nc1ccccc1OC(F)F)c1ccc(F)cc1`, for which the result in assay [1], in assay [2], in assay [3] and in assay [4] was inactive.
`O=C(NC(=S)Nc1nc2ccc(F)cc2s1)c1ccco1`: the activation in assay [1] was 282% (active). Further, the potentiation in assay [2] was 132% (active); in assay [3], 331% (active). The outcome in assay [4] was inactive.
Take `COc1ccc2oc(C(=O)OCC(=O)N3CC(C)OC(C)C3)c(C)c2c1` (stereo not given): the result in assay [1], in assay [2], in assay [3] and in assay [4] was inactive.
Consider `O=C(Nc1cccc2cccnc12)c1ccc(Br)o1`, for which the result in assay [1], in assay [2], in assay [3] and in assay [4] was inactive.
Take `Cc1[nH]n(-c2ccccc2)c(=O)c1N=Nc1nccs1`: the activation in assay [1] is 816% (active). In addition, the figures for the potentiation in assay [2] and in assay [3] were 418% (active) and 787% (active), respectively. Moreover, the current potentiation in assay [4] is 20.9% (active).
With `COc1ccc(S(=O)(=O)Nc2cccc3ccc(O)cc23)cc1`, the outcome in assay [1], in assay [2], in assay [3] and in assay [4] was inactive.
`O=S(=O)(/C=C/c1ccccc1)n1cnc2ccccc21`: the outcome in assay [1], in assay [2], in assay [3] and in assay [4] was inactive.
As to `CCNC(=S)/N=C(\N)Nc1nc(C)c2cc(C)ccc2n1`, the outcome in assay [1], in assay [2], in assay [3] and in assay [4] was inactive.
On to `Fc1ccc(-c2csc(=S)[nH]2)cc1`, for which, in assay [1], the activation is 416% (active). Moreover, the potentiation in assay [2] was 120% (active); in assay [3], 398% (active). For the same molecule, the outcome in assay [4] was inactive.
As for `CCC(=O)NC(=Nc1nc2ccccc2s1)NC(=O)CC`, the result in assay [1], in assay [2], in assay [3] and in assay [4] was inactive.
Turning to `CC(=O)N/C(=C/c1ccc2c(c1)OCO2)C(=O)O`, the result in assay [1], in assay [2], in assay [3] and in assay [4] was inactive.
On to `CN(CC(=O)Nc1ccc(F)c(F)c1F)C(=O)CC1OC(=O)c2ccccc21` (stereo not given), for which the result in assay [1], in assay [2], in assay [3] and in assay [4] was inactive.
For `CCCc1ccc2oc(C(=O)N(C)CCn3ccnc3C)c(C)c2c1`, the result in assay [1], in assay [2], in assay [3] and in assay [4] was inactive.
`CCCCn1c(SCC(=O)/C(C#N)=C(\C)N)nc2ccccc2c1=O`: the outcome in assay [1], in assay [2], in assay [3] and in assay [4] was inactive.
Turning to `Cc1ccc(S(=O)(=O)NN2C(=O)/C(=C/c3cccc(F)c3)SC2=S)cc1`, the activation in assay [1] was 176% (active). In addition, the potentiation in assay [2] was 20.5% (active); in assay [3], 152% (active). The current potentiation in assay [4] is 37.3% (active).
On to `CSc1nc(C)cc(OCC(=O)N/N=C/c2ccccc2O)n1`, for which the result in assay [1], in assay [2], in assay [3] and in assay [4] was inactive.
As to `C/C(=N\NC(=S)Nc1cccc(C)c1)c1cc2ccccc2o1`, the activation in assay [1] was 159% (active). The potentiation is 60% (active) in assay [2] and 172% (active) in assay [3]. Further, the result in assay [4] was inactive.
As to `O=C(O)CCC(=O)Nc1ccc(-c2nc3ccc(C(=O)c4ccccc4)cc3[nH]2)cc1`, the outcome in assay [1], in assay [2], in assay [3] and in assay [4] was inactive.
Turning to `COc1cnc(-c2ccccn2)nc1Oc1ccccc1Cl`, the outcome in assay [1], in assay [2], in assay [3] and in assay [4] was inactive.
As for `O=C1NC(=S)SC1=C1CCCC1`, in assay [1], the activation was 142% (active). In addition, the potentiation in assay [2] is 24.5% (active); in assay [3], 166% (active). In addition, the result in assay [4] was inactive.
With `COc1cccc(C(=O)NC(=S)N2c3ccccc3CC2C)c1OC` (stereo not given), the outcome in assay [1], in assay [2], in assay [3] and in assay [4] was inactive.
`COCCCn1c(=S)[nH]c2sc3c(c2c1=O)CCCS3`: the activation in assay [1] is 147% (active). For the same molecule, in assay [2], the potentiation was 30.5% (active). The result in assay [3] and in assay [4] was inactive.
`CCOC(=O)c1sc(NC(=S)NC(=O)c2ccco2)nc1C`: in assay [1], the activation is 142% (active). Further, the values for the potentiation in assay [2] and in assay [3] were 37% (active) and 157% (active), respectively. The outcome in assay [4] was inactive.
As to `Cc1ccc(N(C(=O)c2ccco2)C(C(=O)NC2CCCC2)c2cccnc2)cc1C` (stereo not given), the result in assay [1], in assay [2], in assay [3] and in assay [4] was inactive.
